One series has as its system α-synuclein. It counts as cell-based, human.
The test system of a further series is purified α-synuclein. The series can be described thus: CoCl2-induced aggregation of purified α-synuclein, SDS gel. It counts as biochemical.
Series [1] has as its system PLCβ1. Briefly: Western blot of PLCβ1 level in SK-N-SH cells under oxidative stress. Type of series: cell-based, human.
The test system of series [2] is α-synuclein self-association in SK-N-SH cells. Type of series: cell-based, human.
The test system of series [3] is PLCβ1. Type of series: biochemical.
The subject of series [4] is α-synuclein self-association in PC12 cells. The series can be described thus: GFP-α-synuclein/mCherry-α-synuclein FRET in PC12 cells. Conditions: 50 µM peptide microinjected, viewed within 2 h. Type of series: cell-based, human. The essentials:
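PC12 cells (DMEM, 10% horse serum, 5% FBS, 37 °C, 5% CO₂) are electroporated with eGFP- and mCherry-α-synuclein and plated on glass-bottom dishes 24 h later. Medium is switched to phenol-free L-15. Peptide (50 µM in pipette; 100 mM KCl, 5 mM K₂HPO₄, pH 7.4, 5 µM DAPI marker) is injected into cytoplasm for 0.4 s (30/15 hPa). Viable cells are selected, then confocal FRET is imaged within 2 h.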

The subject of series [5] is PLCβ1-α-synuclein association. The series can be described thus: In vitro FRET: CPM-PLCβ1 / Dabcyl-α-synuclein association. It counts as binding. Conditions: 200 µM and 500 µM peptide.
The test system of series [6] is PLCβ. Conditions: among α-synuclein binding partners; ref [15]; cited from earlier work.
Series [7] has as its system PLCβ. Conditions: inhibition can be overcome by G proteins; ref [15]; cited from earlier work.
A further series relates to PLCβ1-C3PO interaction. The note with it: in vitro FRET; ref Sahu, Guo, and Scarlata, unpublished results; cited from earlier work.
Another series relates to neuronal cells. The note with it: overexpression of α-synuclein; ref [34]; cited from earlier work.
The subject of series [8] is PLCβ1. The note with it: in cells; ref [16]; cited from earlier work.

No end group written: not given here.

Consider three compounds from publication PMC4565189 (Biochemistry, 2013).

In the case of `[Cl-].[Cl-].[Co+2]` [CoCl2], in the series on α-synuclein, the “Amount of α-synuclein” value is “little effect on the amount of α-synuclein” and the “α-Synuclein tetramers vs monomers” value is “increase in α-synuclein tetramers at the expense of monomers”. Besides, the “α-Synuclein aggregation induced by CoCl2” value in the series with purified α-synuclein was “produces visible α-synuclein aggregation”. Also, in the series on PLCβ1 [1], the “Cellular level of PLCβ1” value was “significantly reduces the cellular level of PLCβ1”. In addition, in series [2], the “GFP-α-synuclein/mCherry-α-synuclein FRET, oxidative stress” value was “significant increase in FRET”. Further, the “Amount of native PLCβ1” value in the series with PLCβ1 [3] was “reduces the amount of native PLCβ1”.

Regarding CKKVVLPTLASLR [peptide], the “GFP-α-synuclein/mCherry-α-synuclein FRET, peptide” value in series [4] is listed as “the same within error”. In addition, the PLCβ1-α-synuclein association entry in series [5] is “inhibits PLCβ1-α-synuclein association”.

Regarding α-synuclein, in the series with PLCβ [6], the “Affinity of PLCβ for α-synuclein” value is reported as “one of the strongest affinities”. For the same compound, in the series with PLCβ [7], the PLCβ activity entry is reported as “inhibits PLCβ activity”. In addition, the “Interaction of Alexa488-PLCβ1 with Alexa546-C3PO” value with PLCβ1-C3PO interaction is “prevents Alexa488-PLCβ1 from interacting with Alexa546-C3PO”. Further, the “Inclusions and neuronal death on overexpression” value in the series with neuronal cells was “cause inclusions and neuronal death”. Besides, in the series with PLCβ1 [8], the “Intracellular level of PLCβ1” value was “raises the intracellular level of the enzyme” and the “PLCβ1 degradation by calpain” value is “prevents PLCβ1 degradation by calpain”. For the same compound, the “Decrease of PLCβ1 level due to oxidation, effect of α-synuclein” value in the series with PLCβ1 [1] (oxidative stress, α-synuclein present) is “more pronounced in the presence of α-synuclein”.
